Assays:
[1] = tested on: HCT-116; assay: Growth inhibition of human HCT116 cells after 48 hrs by sulforhodamine B assay; type: functional, cell-based; details: HCT-116, 48 h
Procedure, shortened: (§1)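 Cells were grown in RPMI-1640 with 10% FBS, penicillin, streptomycin and amphotericin B at 37 °C in 5% CO2, then treated for 48 h in triplicate wells. They were fixed with cold 50% TCA for 1 h at 4 °C, stained with 0.4% SRB in 1% acetic acid for 10 min at RT, and dissolved in 10 mM Tris (pH 10.5) before reading A570. Percent inhibition was calculated against untreated cells after blank subtraction. IC50 is the concentration giving a 50% reduction in net protein increase, reported as mean ± SEM from ≥3 independent runs.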

[2] = tested on: SK-N-SH; assay: Growth inhibition of human SK-N-SH cells after 48 hrs by sulforhodamine B assay; type: functional, cell-based; procedure, shortened: as §1
[3] = tested on: DU-145; assay: Growth inhibition of human DU145 cells after 48 hrs by sulforhodamine B assay; type: functional, cell-based; details: DU-145, 48 h; procedure, shortened: as §1
[4] = tested on: A549; assay: Growth inhibition of human A549 cells after 48 hrs by sulforhodamine B assay; type: functional, cell-based; details: A549, 48 h; procedure, shortened: as §1
[5] = tested on: SK-BR-3; assay: Growth inhibition of human SK-BR-3 cells after 48 hrs by sulforhodamine B assay; type: functional, cell-based; details: SK-BR-3, 48 h; procedure, shortened: as §1
[6] = tested on: SK-BR-3; assay: Selectivity ratio of IC50 for human SK-BR-3 cells to IC50 for human DU145 cells; type: functional
[7] = tested on: SK-BR-3; assay: Selectivity for human SK-BR-3 cells over human MCF10A cells
[8] = Cytotoxicity against human MCF10A cells at 1 uM after 72 hrs by MTT assay; type: cell-based; details: mcf-10a
Procedure, shortened: (§2)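 Cells were plated in 96-well plates with medium and treated after 24 h with five test concentrations, each in triplicate, for 72 h. They were then washed with PBS, and fresh medium plus MTT (stock 3 mg/mL in PBS) was added for 4 h at 37 °C. Formazan was dissolved in DMSO for 30 min, absorbance was read, and the data were converted to % cell viability.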

[9] = Cytotoxicity against human MCF10A cells at 0.1 uM after 72 hrs by MTT assay; type: cell-based; details: mcf-10a; procedure, shortened: as §2
[10] = tested on: SK-N-SH; assay: Selectivity ratio of IC50 for human SK-BR-3 cells to IC50 for human SK-N-SH cells; type: functional
[11] = tested on: SK-BR-3; assay: Selectivity ratio of IC50 for human SK-BR-3 cells to IC50 for human A549 cells; type: functional
[12] = tested on: SK-BR-3; assay: Selectivity ratio of IC50 for human SK-BR-3 cells to IC50 for human HCT116 cells; type: functional
[13] = Cytotoxicity against human MCF10A cells at 10 uM after 72 hrs by MTT assay; type: cell-based; details: mcf-10a; procedure, shortened: as §2
[14] = Cytotoxicity against human MCF10A cells at 0.3 uM after 72 hrs by MTT assay; type: cell-based; details: mcf-10a; procedure, shortened: as §2
[15] = Cytotoxicity against human MCF10A cells at 3 uM after 72 hrs by MTT assay; type: cell-based; details: mcf-10a; procedure, shortened: as §2
[16] = Growth inhibition of human MCF10A cells after 48 hrs by sulforhodamine B assay; type: cell-based; details: MCF-10A; procedure, shortened: as §1

SMILES: CO[C@@H]1CC=C2NN(c3cc(F)cc(Cl)c3)C(=O)C[C@]2(c2ccccc2)O1
- IC50 [1]: 16.2 µM
- IC50 [2]: 17.4 µM
- IC50 [3]: 16.1 µM
- IC50 [4]: 14.1 µM
- IC50 [5]: 17.6 µM

SMILES: COc1cc(OC)cc(N2NC3=CC[C@@H](OC)O[C@@]3(c3ccncc3)CC2=O)c1
- Selectivity ratio [6]: 30
- Ratio [7]: 290
- Selectivity ratio [7]: 290
- IC50 [1]: 6.5 µM
- Activity [8]: Non-toxic
- Activity [9]: Non-toxic
- Selectivity ratio [10]: 30
- IC50 [2]: 6.4 µM
- IC50 [3]: 5.9 µM
- Selectivity ratio [11]: 30
- IC50 [4]: 6.22 µM
- Selectivity ratio [12]: 30
- Activity [13]: Non-toxic
- Activity [14]: Non-toxic
- IC50 [5]: 0.21 µM
- Activity [15]: Non-toxic
- IC50 [16]: > 51 µM

SMILES: COc1cc(OC)cc(N2NC3=CC[C@@H](OC)O[C@@]3(c3ccccc3)CC2=O)c1
- IC50 [1]: 18.1 µM
- IC50 [2]: 19.5 µM
- IC50 [3]: 18.3 µM
- IC50 [4]: 17.2 µM
- IC50 [5]: 1.2 µM

SMILES: CO[C@@H]1CC=C2NN(c3ccc(Cl)cc3)C(=O)C[C@]2(C)O1
- IC50 [1]: 35.7 µM
- IC50 [2]: 31.7 µM
- IC50 [3]: 24.2 µM
- IC50 [4]: 25.5 µM
- IC50 [5]: 28.7 µM

SMILES: CO[C@@H]1CC=C2NN(c3cc4ccccc4[nH]3)C(=O)C[C@]2(c2ccccc2)O1
- Selectivity ratio [6]: 20
- IC50 [1]: 8.2 µM
- Selectivity ratio [10]: 20
- IC50 [2]: 9.1 µM
- IC50 [3]: 7.9 µM
- Selectivity ratio [11]: 20
- IC50 [4]: 8.67 µM
- Selectivity ratio [12]: 20
- IC50 [5]: 0.53 µM
- IC50 [16]: > 38 µM

SMILES: CO[C@@H]1CC=C2NN(c3cncnc3)C(=O)C[C@]2(c2ccccc2)O1
- IC50 [1]: 9.13 µM
- IC50 [2]: 8.2 µM
- IC50 [3]: 7.33 µM
- IC50 [4]: 5.2 µM
- IC50 [5]: 5.3 µM

SMILES: COc1ccc(N2NC3=CC[C@@H](OC)O[C@@]3(c3ccccc3)CC2=O)cc1
- IC50 [1]: 11.3 µM
- IC50 [2]: 10.4 µM
- IC50 [3]: 10.1 µM
- IC50 [4]: 7.1 µM
- IC50 [5]: 8.4 µM

SMILES: CO[C@@H]1CC=C2NN(c3ccc(C)cc3)C(=O)C[C@]2(c2ccccc2)O1
- IC50 [1]: 10.5 µM
- IC50 [2]: 11.1 µM
- IC50 [3]: 11.2 µM
- IC50 [4]: 8.11 µM
- IC50 [5]: 9.2 µM

SMILES: CO[C@@H]1CC=C2NN(c3cc4ccccc4[nH]3)C(=O)C[C@]2(c2ccncc2)O1
- Selectivity ratio [6]: 30
- Ratio [7]: 290
- Selectivity ratio [7]: 290
- IC50 [1]: 4.35 µM
- Activity [8]: Non-toxic
- Activity [9]: Non-toxic
- Selectivity ratio [10]: 30
- IC50 [2]: 3.9 µM
- IC50 [3]: 4.1 µM
- Selectivity ratio [11]: 30
- IC50 [4]: 4.05 µM
- Selectivity ratio [12]: 30
- Activity [13]: Non-toxic
- Activity [14]: Non-toxic
- IC50 [5]: 0.15 µM
- Activity [15]: Non-toxic
- IC50 [16]: > 55 µM

SMILES: CO[C@@H]1CC=C2NN(c3ccc(C)cc3)C(=O)C[C@]2(C)O1
- IC50 [1]: 28.7 µM
- IC50 [2]: 25.3 µM
- IC50 [3]: 23.2 µM
- IC50 [4]: 21.5 µM
- IC50 [5]: 29.7 µM

SMILES: CO[C@@H]1CC=C2NN(c3cc4ccccc4[nH]3)C(=O)C[C@]2(C)O1
- IC50 [1]: 18.3 µM
- IC50 [2]: 19.5 µM
- IC50 [3]: 14.4 µM
- Selectivity ratio [11]: 5
- IC50 [4]: 3.92 µM
- IC50 [5]: 4.1 µM

SMILES: CO[C@@H]1CC=C2NN(c3cc(Cl)cc(Cl)c3)C(=O)C[C@]2(C)O1
- IC50 [1]: 19.4 µM
- IC50 [2]: 20.2 µM
- IC50 [3]: 21.3 µM
- IC50 [4]: 17.5 µM
- IC50 [5]: 18.8 µM

SMILES: CO[C@@H]1CC=C2NN(c3cncnc3)C(=O)C[C@]2(C)O1
- IC50 [1]: 15.1 µM
- IC50 [2]: 16.6 µM
- IC50 [3]: 17.1 µM
- Selectivity ratio [11]: 5
- IC50 [4]: 4.1 µM
- IC50 [5]: 3.4 µM

SMILES: COc1cc(OC)cc(N2NC3=CC[C@@H](OC)O[C@@]3(C)CC2=O)c1
- IC50 [1]: 24.3 µM
- IC50 [2]: 23.7 µM
- IC50 [3]: 22.2 µM
- Selectivity ratio [11]: 5
- IC50 [4]: 6.15 µM
- IC50 [5]: 5.7 µM

SMILES: CO[C@@H]1CC=C2NN(c3cc(Cl)cc(Cl)c3)C(=O)C[C@]2(c2ccncc2)O1
- IC50 [1]: 9.1 µM
- IC50 [2]: 8.3 µM
- IC50 [3]: 7.6 µM
- IC50 [4]: 7.5 µM
- IC50 [5]: 5.5 µM

SMILES: CO[C@@H]1CC=C2NN(c3cccnc3)C(=O)C[C@]2(C)O1
- IC50 [1]: 17.1 µM
- IC50 [2]: 19 µM
- IC50 [3]: 16.4 µM
- IC50 [4]: 14.3 µM
- IC50 [5]: 15.2 µM

SMILES: CO[C@@H]1CC=C2NN(c3ccc(C)cc3)C(=O)C[C@]2(c2ccncc2)O1
- IC50 [1]: 7.4 µM
- IC50 [2]: 8.1 µM
- IC50 [3]: 7.1 µM
- IC50 [4]: 5.9 µM
- IC50 [5]: 6.2 µM

Source: ChEMBL document CHEMBL1629467, “Design and synthesis of novel tetrahydro-2H-Pyrano[3,2-c]pyridazin-3(6H)-one derivatives as potential anticancer agents” (Eur J Med Chem, 2010)
